Experimental findings from ChEMBL document CHEMBL1921745, “CCR2 receptor antagonists: optimization of biaryl sulfonamides to increase activity in whole blood” (Bioorg Med Chem Lett, 2011) are described below.

The target of data set [1] is T1, C-C chemokine receptor type 2 (Homo sapiens, UniProt P41597). Nature of the data set: Antagonist activity at human CCR2 receptor expressed in CHO cells assessed as inhibition of MCP1-induced [35S]-GTPgammaS binding after 3 hrs. In kind it is functional, cell-based. (In general: Binding of GTPγS marks nucleotide exchange on a G protein.)
Target sequence in this assay (P41597 whole entry): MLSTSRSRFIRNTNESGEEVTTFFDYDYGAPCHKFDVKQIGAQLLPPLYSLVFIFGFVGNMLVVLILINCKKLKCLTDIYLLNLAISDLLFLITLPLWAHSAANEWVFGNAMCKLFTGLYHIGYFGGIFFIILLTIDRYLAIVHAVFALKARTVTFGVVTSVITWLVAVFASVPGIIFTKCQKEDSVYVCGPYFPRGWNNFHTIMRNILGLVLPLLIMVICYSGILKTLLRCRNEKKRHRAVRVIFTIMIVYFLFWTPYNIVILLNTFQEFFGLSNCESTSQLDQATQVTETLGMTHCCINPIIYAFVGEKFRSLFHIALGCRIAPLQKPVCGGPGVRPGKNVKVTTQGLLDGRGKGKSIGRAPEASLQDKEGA
In data set [2] the target is T1, C-C chemokine receptor type 2. As to the kind of experiment: Antagonist activity at human CCR2 receptor expressed in CHO cells assessed as inhibition of MCP1-induced [35S]-GTPgammaS binding after 3 hrs in presence of 5% human serum albumin. In kind it is functional, cell-based. A digest of the protocol: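 GTPγS functional assay at CCR2 run side by side with the HSA-free primary assay. HSA present at 0.2% w/v, described as 5% of physiological concentration.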
Target sequence in this assay (P41597 whole entry): as above

Data set [3] shares this target. Nature of the data set: Ratio of IC50 for human CCR2 receptor in presence of 5% human serum to IC50 for human CCR2 receptor.
Target sequence in this assay (P41597 whole entry, looked up): as the sequence (P41597 whole entry) above
Data set [4] has the same target. Nature of the data set: Antagonist activity at CCR2 receptor in human whole blood assessed as inhibition of MCP-1 induced monocyte shape change pretreated for 15 mins before MCP-1 challenge measured after 5 mins by flow cytometry. It counts as functional, tissue-based. Conditions: read-out: pA2 (converted). A digest of the protocol:
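Fresh blood from healthy human donors, preincubated 15 minutes with antagonist, then stimulated 5 minutes with a range of MCP-1 concentrations. Samples fixed rapidly and analysed by flow cytometry for increase in monocyte side scatter, plotted against MCP-1 concentration. pA2 derived by comparison with the MCP-1 dose response in vehicle-treated blood.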
For orientation: A flow cytometer gives signals particle by particle.
Target sequence in this assay (P41597 whole entry): as above

A short description of data set [5]: Cmax in satellite C57BL/6 mouse at 40 mg/kg, po. It counts as ADME, organism-based. The arrangement: dose 40 mg/kg, route oral. Conditions: in vivo. A digest of the protocol:
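Female C57Bl/6 satellite mice from the peritonitis study were given 40 mg/kg orally, with blood levels followed over about 7 hours.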

A short description of data set [6]: Cmax in rat at 1 mg/kg, iv and 1.5 mg/kg, po. In kind it is ADME, organism-based. To be noted: in vivo.
The nature of data set [7]: Half life in rat at 1 mg/kg, iv and 1.5 mg/kg, po. In kind it is ADME, organism-based. Conditions: in vivo.
Data set [8] in a line: Clearance in rat at 1 mg/kg, iv and 1.5 mg/kg, po. In kind it is ADME, organism-based. Conditions: in vivo.
The nature of data set [9]: Volume of distribution at steady state in rat at 1 mg/kg, iv and 1.5 mg/kg, po. In kind it is ADME, organism-based. To be noted: in vivo, read-out: Vdss.
A short description of data set [10]: Oral bioavailability in rat at 1.5 mg/kg. In kind it is ADME, organism-based. To be noted: in vivo.
Data set [11] in a line: Lipophilicity, log D of the compound. It counts as physicochemical. To be noted: octanol/water.
The test system of data set [12] is Mus musculus. As to the kind of experiment: Reduction of monocyte recruitment in CCR2 deficient C57BL/6 mouse thioglycolate-induced peritonitis model at 40 mg/kg, po administered 3 hrs before thioglycolate challenge relative to control. It counts as functional. Further details: scale not given: the % may be the effect or the level left. To be noted: in the assay text read “humanized CCR2 knock-in” for “CCR2 deficient”. Put shortly:
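Thioglycolate-induced peritonitis model in humanized CCR2 knock-in mice. Antagonist given orally at 40 mg/kg and monocyte recruitment compared with a vehicle group.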

Data set [13] has as its target Voltage-gated inwardly rectifying potassium channel KCNH2 (Homo sapiens, UniProt Q12809). Nature of the data set: Inhibition of human ERG.
The target in data set [14] is T2, C-C chemokine receptor type 1 (Homo sapiens, UniProt P32246).
T2 sequence (P32246 whole entry): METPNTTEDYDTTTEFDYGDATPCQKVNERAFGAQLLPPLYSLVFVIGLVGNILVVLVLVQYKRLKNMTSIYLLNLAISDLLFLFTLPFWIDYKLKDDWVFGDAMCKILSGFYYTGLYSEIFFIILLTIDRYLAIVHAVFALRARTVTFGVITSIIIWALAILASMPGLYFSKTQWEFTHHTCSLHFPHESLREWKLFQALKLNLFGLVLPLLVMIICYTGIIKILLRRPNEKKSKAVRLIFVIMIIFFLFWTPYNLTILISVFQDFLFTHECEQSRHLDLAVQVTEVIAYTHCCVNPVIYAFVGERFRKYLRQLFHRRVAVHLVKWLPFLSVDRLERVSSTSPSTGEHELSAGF
Nature of the data set: Antagonist activity at CCR1. It counts as functional.

In data set [15] the target is T3, C-C chemokine receptor type 4 (Homo sapiens, UniProt P51679).
T3 sequence (P51679 whole entry): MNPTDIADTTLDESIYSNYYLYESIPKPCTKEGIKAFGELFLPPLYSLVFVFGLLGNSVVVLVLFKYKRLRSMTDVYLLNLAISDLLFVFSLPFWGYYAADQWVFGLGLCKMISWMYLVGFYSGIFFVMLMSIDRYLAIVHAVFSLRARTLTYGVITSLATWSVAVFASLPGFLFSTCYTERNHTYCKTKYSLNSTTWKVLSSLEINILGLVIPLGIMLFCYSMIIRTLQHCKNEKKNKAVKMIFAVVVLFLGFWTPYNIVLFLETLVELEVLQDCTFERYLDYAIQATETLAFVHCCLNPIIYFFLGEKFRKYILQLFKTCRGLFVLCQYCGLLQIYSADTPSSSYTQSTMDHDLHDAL
As to the kind of experiment: Antagonist activity at CCR4. In kind it is functional.

Data set [16] in a line: Cmax in rat at 1 mg/kg, iv and 2 mg/kg, po. It counts as ADME, organism-based. Conditions: in vivo.
Data set [17] can be described thus: Half life in rat at 1 mg/kg, iv and 2 mg/kg, po. In kind it is ADME, organism-based. To be noted: in vivo.
The nature of data set [18]: Clearance in rat at 1 mg/kg, iv and 2 mg/kg, po. To be noted: in vivo. It counts as ADME, organism-based.
Data set [19] is described as follows: Volume of distribution at steady state in rat at 1 mg/kg, iv and 2 mg/kg, po. It counts as ADME, organism-based. To be noted: in vivo, read-out: Vdss.
Data set [20] in a line: Oral bioavailability in rat at 2 mg/kg. In kind it is ADME, organism-based. Conditions: in vivo.

Sequence of Voltage-gated inwardly rectifying potassium channel KCNH2 (Q12809 whole entry): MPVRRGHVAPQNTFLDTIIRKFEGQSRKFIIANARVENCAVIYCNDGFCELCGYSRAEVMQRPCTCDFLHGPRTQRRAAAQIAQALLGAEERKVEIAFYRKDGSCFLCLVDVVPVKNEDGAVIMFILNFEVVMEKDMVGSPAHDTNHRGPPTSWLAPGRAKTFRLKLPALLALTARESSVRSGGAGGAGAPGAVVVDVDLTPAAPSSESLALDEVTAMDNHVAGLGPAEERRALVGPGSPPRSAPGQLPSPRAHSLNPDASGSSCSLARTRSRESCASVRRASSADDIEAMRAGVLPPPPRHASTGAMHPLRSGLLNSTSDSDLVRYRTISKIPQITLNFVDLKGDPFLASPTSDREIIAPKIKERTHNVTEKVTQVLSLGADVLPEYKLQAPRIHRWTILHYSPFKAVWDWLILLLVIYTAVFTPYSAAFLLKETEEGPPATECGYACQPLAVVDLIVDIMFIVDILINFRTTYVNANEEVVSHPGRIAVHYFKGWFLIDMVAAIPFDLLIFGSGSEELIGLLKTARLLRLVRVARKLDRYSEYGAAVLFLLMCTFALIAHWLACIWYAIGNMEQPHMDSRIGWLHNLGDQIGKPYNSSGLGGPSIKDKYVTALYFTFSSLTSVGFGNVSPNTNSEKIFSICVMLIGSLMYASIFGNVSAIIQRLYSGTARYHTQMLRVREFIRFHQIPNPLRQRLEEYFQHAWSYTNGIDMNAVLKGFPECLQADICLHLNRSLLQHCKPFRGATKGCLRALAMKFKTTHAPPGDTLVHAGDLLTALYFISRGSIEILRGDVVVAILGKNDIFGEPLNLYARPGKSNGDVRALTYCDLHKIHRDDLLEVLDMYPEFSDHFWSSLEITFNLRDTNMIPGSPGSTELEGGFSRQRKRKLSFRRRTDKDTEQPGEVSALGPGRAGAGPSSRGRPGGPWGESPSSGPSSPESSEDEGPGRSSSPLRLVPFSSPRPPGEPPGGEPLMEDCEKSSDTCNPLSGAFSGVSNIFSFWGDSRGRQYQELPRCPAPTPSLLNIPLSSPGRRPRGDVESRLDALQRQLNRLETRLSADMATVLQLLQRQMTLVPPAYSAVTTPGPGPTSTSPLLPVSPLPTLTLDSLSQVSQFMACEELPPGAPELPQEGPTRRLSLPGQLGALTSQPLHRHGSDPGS

As to `O=C(NCCN1CCCC1)c1ccccc1Oc1ncc(Cl)cc1NS(=O)(=O)c1ccc(Cl)c(Cl)c1`, the Ki in data set [1] amounted to 631 nM; in data set [2], 2510 nM. The fold change (FC) in data set [3] is 4.
Turning to `O=C(NCCN1CCCC1)c1ccc(Oc2ccc(Cl)cc2NS(=O)(=O)c2ccc(Cl)c(C(F)(F)F)c2)cc1`, the Ki in [1] came out at 2 nM. In addition, the Kb in [4] is 501 nM.
For `COc1cc(C(=O)NCCN2CCCC2)ccc1Oc1ccc(Cl)cc1NS(=O)(=O)c1ccc(Cl)c(C(F)(F)F)c1`, the Cmax amounted to 1970 ng/mL in [5] and 652 ng/mL in data set [6]. The Ki in data set [1] was 6 nM. The Kb in data set [4] is 251 nM. The half-life in [7] was 3.9 h. Besides, the clearance in data set [8] was found to be 17 mL/min/kg. The Vd in [9] was 2.7 L/kg. Also, the bioavailability in data set [10] was found to be 37%. The molecule further registered a pH-dependent lipophilicity (logD) in data set [11] of 2.3. For the same molecule, in data set [12], the Activity turned out to be 56%. In addition, the IC50 in data set [13] is 25100 nM; in data set [14], more than 25100 nM; in data set [15] it was more than 10000 nM.
Turning to `Cc1cc(Oc2ccc(C(=O)NCCN3CCCCC3)cc2)c(NS(=O)(=O)c2ccc(Cl)c(C(F)(F)F)c2)cc1Cl`, the Ki in data set [1] was determined as 16 nM. Also, the Kb in [4] is 1260 nM.
For the molecule `O=C(NCCN1CCCCC1)c1cccc(Oc2ncc(Cl)cc2NS(=O)(=O)c2ccc(Cl)c(Cl)c2)c1`, the inhibitory constant (Ki) in data set [1] was 79 nM; in data set [2], 1260 nM. In addition, the fold change (FC) in [3] came out at 16.
For `O=C(NCCN1CCNCC1)c1ccc(Oc2ncc(Cl)cc2NS(=O)(=O)c2ccc(Cl)c(Cl)c2)cc1`, in that order: 40 nM, 251 nM and 6.
Regarding `O=C(NCCN1CCCCC1)c1ccc(Oc2ccc(Cl)cc2NS(=O)(=O)c2ccc(Cl)c(Cl)c2)cc1`, in data set [1], the Ki came out at 63 nM. For the same molecule, in [4], the Kb was 3160 nM.
In the case of `O=C(NCCN1CCCC1)c1ccc(Oc2ncc(Cl)cc2NS(=O)(=O)c2ccc(Cl)c(Cl)c2)cc1`, the values for the Ki in data set [1] and in [2] were 13 nM and 63 nM, respectively. For the same molecule, the fold change (FC) in [3] was 5.
`Cc1cc(Oc2ccc(C(=O)NCCN3CCCC3)cc2)c(NS(=O)(=O)c2ccc(Cl)c(C(F)(F)F)c2)cc1Cl`: the Ki in data set [1] came out at 8 nM. Also, the Kb in [4] was 398 nM.
Turning to `O=C(NCCN1CCCCC1)c1ccc(Oc2ncc(Cl)cc2NS(=O)(=O)c2ccc(Cl)c(Cl)c2)cc1`, the Ki came out at 13 nM in [1] and 20 nM in data set [2]. Further, in [3], the fold change (FC) amounted to 1.5. The Kb in [4] is 1580 nM.
As for `COc1cc(Oc2ccc(C(=O)NCCN3CCCC3)cc2)c(NS(=O)(=O)c2ccc(Cl)c(C(F)(F)F)c2)cc1Cl`, the Ki in [1] is 4 nM. Moreover, the Kb in [4] was 398 nM.
Take `Cc1ncccc1Oc1ncc(Cl)cc1NS(=O)(=O)c1ccc(Cl)c(Cl)c1`: the inhibition constant Ki in data set [2] was 1260 nM. Besides, the fold change (FC) in data set [3] worked out at 126.
Consider `O=C(NCCN1CCCCC1)c1ccc(Oc2ccc(Cl)cc2NS(=O)(=O)c2ccc(Cl)c(C(F)(F)F)c2)cc1`, for which the Ki in data set [1] amounted to 10 nM. For the same molecule, in data set [4], the Kb was 631 nM.
In the case of `O=C(NCCN1CCCC1)c1cccc(Oc2ncc(Cl)cc2NS(=O)(=O)c2ccc(Cl)c(Cl)c2)c1`, the Ki in [1] stood at 100 nM; in [2] it was 1000 nM. Moreover, the fold change (FC) in data set [3] worked out at 10.
Consider `COc1cc(C(=O)NCCN2CCCCC2)ccc1Oc1ccc(Cl)cc1NS(=O)(=O)c1ccc(Cl)c(C(F)(F)F)c1`, for which, in [1], the Ki came out at 25 nM. In [4], the Kb was 1000 nM.
Consider `O=C(NCCN1CCCCC1)c1ccc(Oc2ncc(Cl)cc2NS(=O)(=O)c2ccc(Cl)c(C(F)(F)F)c2)cc1`, for which the results for the Cmax in [5] and in data set [16] were 1520 ng/mL and 624 ng/mL, respectively. Also, in [1], the inhibitory constant (Ki) was found to be 3 nM. Also, in data set [4], the Kb was 398 nM. The half-life in data set [17] is 0.9 h. The clearance in data set [18] was determined as 39 mL/min/kg. Moreover, the Vd in [19] was 1.9 L/kg. Further, the bioavailability in [20] is 10%. The molecule further registered a logD in data set [11] of 3.2. Moreover, the Activity in data set [12] is 54%. Besides, the half-inhibitory concentration (IC50) was more than 25100 nM in data set [14] and more than 10000 nM in data set [15].
Regarding `Cc1cc(C(=O)NCCN2CCCC2)ccc1Oc1ccc(Cl)cc1NS(=O)(=O)c1ccc(Cl)c(C(F)(F)F)c1`, the Ki in [1] was found to be 8 nM. Also, the Kb in [4] is 501 nM.
For `COc1cc(Oc2ccc(C(=O)NCCN3CCCCC3)cc2)c(NS(=O)(=O)c2ccc(Cl)c(C(F)(F)F)c2)cc1Cl`, in that order: 10 nM and 398 nM.
As to `O=C(NCCN1CCCCC1)c1ccccc1Oc1ncc(Cl)cc1NS(=O)(=O)c1ccc(Cl)c(Cl)c1`, the Ki in data set [1] is 794 nM; in [2], 1590 nM. In addition, the fold change (FC) in data set [3] stood at 2.
`Cc1cc(C(=O)NCCN2CCCCC2)ccc1Oc1ccc(Cl)cc1NS(=O)(=O)c1ccc(Cl)c(C(F)(F)F)c1`: in data set [1], the inhibition constant (Ki) came to 25 nM. Besides, the Kb in data set [4] was 2510 nM.
As to `O=C(NCCN1CCC(F)(F)C1)c1ccc(Oc2ccc(Cl)cc2NS(=O)(=O)c2ccc(Cl)c(C(F)(F)F)c2)cc1`, in data set [1], the Ki was 63 nM. Moreover, the Kb in data set [4] was 3980 nM.
For the molecule `O=C(NCCN1CCNCC1)c1cccc(Oc2ncc(Cl)cc2NS(=O)(=O)c2ccc(Cl)c(Cl)c2)c1`, the figures for the Ki in data set [1] and in data set [2] were 200 nM and 2510 nM, respectively. In addition, the fold change (FC) in [3] was 13.

A word on the Ki: it is a dissociation constant, usually derived from enzyme kinetics or from competition with a known ligand. Usually Cmax stands for the peak of the concentration-time curve. The term half-life denotes the time needed for the level to fall by half in the phase considered. Usually bioavailability stands for dose-corrected exposure relative to a reference, in per cent. Usually logD stands for the decadic logarithm of the distribution of all forms, ionised or not, between an organic phase and buffer at a given pH. The term IC50 denotes the concentration at which inhibition is half-maximal.
